Test results: ChEMBL document CHEMBL5055631, “Antitumor properties of novel sesquiterpene lactone analogs as NFκB inhibitors that bind to the IKKβ ubiquitin-like domain (ULD)” (Eur J Med Chem, 2021)

Key:
Type in all cases: functional
[1] = tested on: HCT-116; assay: Anticancer activity against human HCT-116 cells assessed as cell growth inhibition incubated for 48 hrs by SRB method
Summary of the method: (§1)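 NCI-60 panel (DTP). Cells in RPMI 1640 with 5% FBS, 2 mM L-glutamine, seeded at 5,000–40,000 per well by doubling time and preincubated 24 h at 37 °C, 5% CO2. Time-zero plates TCA-fixed. DMSO stocks diluted in medium with gentamicin, tested at 100 μM, 10 μM, 1 μM, 0.1 μM and 10 nM for 48 h. Cells fixed with cold TCA, stained with SRB, absorbance read at 515 nm.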

[2] = tested on: UACC-62; assay: Anticancer activity against human UACC-62 cells assessed as cell growth inhibition incubated for 48 hrs by SRB method
Summary of the method: (§2)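 NCI-60 panel, SRB assay. Cells grown in RPMI 1640 with 5% FBS and 2 mM L-glutamine, seeded at 5,000–40,000 cells/well depending on doubling time, and preincubated 24 h at 37 °C with 5% CO2. Time-zero plates were TCA-fixed. Compounds came from DMSO stocks and were tested at 100 μM, 10 μM, 1 μM, 0.1 μM and 10 nM for 48 h. Cells were fixed with cold TCA and stained with 0.4% SRB, and the dye was solubilized in 10 mM Tris base with A515 read.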

[3] = tested on: TK-10; assay: Anticancer activity against human TK-10 cells assessed as cell growth inhibition incubated for 48 hrs by SRB method; summary of the method: as §2
[4] = tested on: CCRF-CEM; assay: Anticancer activity against human CCRF-CEM cells assessed as cell growth inhibition incubated for 48 hrs by sulforhodamine B assay
[5] = tested on: RPMI-8226; assay: Anticancer activity against human RPMI-8226 cells assessed as cell growth inhibition incubated for 48 hrs by SRB method
[6] = tested on: SR; assay: Anticancer activity against human SR cells assessed as cell growth inhibition incubated for 48 hrs by SRB method; summary of the method: as §1
[7] = tested on: A549; assay: Anticancer activity against human A549 cells assessed as cell growth inhibition incubated for 48 hrs by SRB method; summary of the method: as §1
[8] = tested on: EKVX; assay: Anticancer activity against human EKVX cells assessed as cell growth inhibition incubated for 48 hrs by SRB method; summary of the method: as §1
[9] = tested on: HOP-62; assay: Anticancer activity against human HOP-62 cells assessed as cell growth inhibition incubated for 48 hrs by SRB method; summary of the method: as §1
[10] = tested on: MOLT-4; assay: Anticancer activity against human MOLT-4 assessed as cell growth inhibition incubated for 48 hrs by SRB method
[11] = tested on: HOP-92; assay: Anticancer activity against human HOP-92 cells assessed as cell growth inhibition incubated for 48 hrs by SRB method
[12] = tested on: K562; assay: Anticancer activity against human K562 cells assessed as cell growth inhibition incubated for 48 hrs by SRB method
[13] = tested on: HL-60(TB); assay: Anticancer activity against human HL-60(TB) cells assessed as cell growth inhibition incubated for 48 hrs by SRB method
[14] = tested on: NCI-H226; assay: Anticancer activity against human NCI-H226 cells assessed as cell growth inhibition incubated for 48 hrs by SRB method; summary of the method: as §1
[15] = tested on: NCI-H23; assay: Anticancer activity against human NCI-H23 cells assessed as cell growth inhibition incubated for 48 hrs by SRB method; summary of the method: as §1
[16] = tested on: NCI-H460; assay: Anticancer activity against human NCI-H460 cells assessed as cell growth inhibition incubated for 48 hrs by SRB method; summary of the method: as §1
[17] = tested on: NCI-H522; assay: Anticancer activity against human NCI-H522 cells assessed as cell growth inhibition incubated for 48 hrs by SRB method
[18] = tested on: COLO 205; assay: Anticancer activity against human COLO 205 cells assessed as cell growth inhibition incubated for 48 hrs by SRB method
[19] = tested on: HCC 2998; assay: Anticancer activity against human HCC 2998 cells assessed as cell growth inhibition incubated for 48 hrs by SRB method; summary of the method: as §1
[20] = tested on: HCT-15; assay: Anticancer activity against human HCT-15 cells assessed as cell growth inhibition incubated for 48 hrs by SRB method; summary of the method: as §1
[21] = tested on: HT-29; assay: Anticancer activity against human HT29 cells assessed as cell growth inhibition incubated for 48 hrs by SRB method; summary of the method: as §1
[22] = tested on: KM12; assay: Anticancer activity against human KM12 cells assessed as cell growth inhibition incubated for 48 hrs by SRB method; summary of the method: as §1
[23] = tested on: SW-620; assay: Anticancer activity against human SW-620 cells assessed as cell growth inhibition incubated for 48 hrs by SRB method
[24] = tested on: SF-268; assay: Anticancer activity against human SF-268 cells assessed as cell growth inhibition incubated for 48 hrs by SRB method; summary of the method: as §1
[25] = tested on: SF-295; assay: Anticancer activity against human SF-295 cells assessed as cell growth inhibition incubated for 48 hrs by SRB method; summary of the method: as §1
[26] = tested on: SF-539; assay: Anticancer activity against human SF-539 cells assessed as cell growth inhibition incubated for 48 hrs by SRB method
[27] = tested on: SNB-19; assay: Anticancer activity against human SNB-19 cells assessed as cell growth inhibition incubated for 48 hrs by SRB method; summary of the method: as §1
[28] = tested on: SNB-75; assay: Anticancer activity against human SNB-75 cells assessed as cell growth inhibition incubated for 48 hrs by SRB method
[29] = tested on: U-251; assay: Anticancer activity against human U-251 cells assessed as cell growth inhibition incubated for 48 hrs by SRB method; summary of the method: as §2
[30] = tested on: LOX IMVI; assay: Anticancer activity against human LOX IMVI cells assessed as cell growth inhibition incubated for 48 hrs by SRB method
[31] = tested on: Malme-3M; assay: Anticancer activity against human MALME-3M cells assessed as cell growth inhibition incubated for 48 hrs by SRB method
[32] = tested on: M14; assay: Anticancer activity against human M14 cells assessed as cell growth inhibition incubated for 48 hrs by SRB method; summary of the method: as §1
[33] = tested on: MDA-MB-435; assay: Anticancer activity against human MDA-MB-435 cells assessed as cell growth inhibition incubated for 48 hrs by SRB method; summary of the method: as §1
[34] = tested on: OVCAR-5; assay: Anticancer activity against human OVCAR-5 cells assessed as cell growth inhibition incubated for 48 hrs by SRB method
[35] = tested on: OVCAR-8; assay: Anticancer activity against human OVCAR-8 cells assessed as cell growth inhibition incubated for 48 hrs by SRB method; summary of the method: as §1
[36] = tested on: 786-0; assay: Anticancer activity against human 786-0 cells assessed as cell growth inhibition incubated for 48 hrs by SRB method; summary of the method: as §1
[37] = tested on: RXF 393; assay: Anticancer activity against human RXF 393 cells assessed as cell growth inhibition incubated for 48 hrs by SRB method; summary of the method: as §1
[38] = tested on: PC-3; assay: Anticancer activity against human PC-3 cells assessed as cell growth inhibition incubated for 48 hrs by SRB method; summary of the method: as §1
[39] = Anticancer activity against human HS 578T cells assessed as cell growth inhibition incubated for 48 hrs by SRB method
[40] = tested on: MDA-MB-468; assay: Anticancer activity against human MDA-MB-468 cells assessed as cell growth inhibition incubated for 48 hrs by SRB method; summary of the method: as §1
[41] = tested on: SK-MEL-28; assay: Anticancer activity against human SK-MEL-28 cells assessed as cell growth inhibition incubated for 48 hrs by SRB method; summary of the method: as §1
[42] = tested on: UACC-257; assay: Anticancer activity against human UACC-257 assessed as cell growth inhibition incubated for 48 hrs by SRB method; summary of the method: as §2
[43] = tested on: IGROV-1; assay: Anticancer activity against human IGROV-1 cells assessed as cell growth inhibition incubated for 48 hrs by SRB method; summary of the method: as §1
[44] = tested on: OVCAR-4; assay: Anticancer activity against human OVCAR-4 cells assessed as cell growth inhibition incubated for 48 hrs by SRB method
[45] = tested on: NCI/ADR-RES; assay: Anticancer activity against human NCI/ADR-RES cells assessed as cell growth inhibition incubated for 48 hrs by SRB method; summary of the method: as §1
[46] = tested on: A498; assay: Anticancer activity against human A498 cells assessed as cell growth inhibition incubated for 48 hrs by SRB method; summary of the method: as §1
[47] = tested on: ACHN; assay: Anticancer activity against human ACHN cells assessed as cell growth inhibition incubated for 48 hrs by SRB method; summary of the method: as §1
[48] = tested on: CAKI-1; assay: Anticancer activity against human CAKI-1 cells assessed as cell growth inhibition incubated for 48 hrs by SRB method; summary of the method: as §1
[49] = tested on: UO-31; assay: Anticancer activity against human UO-31 cells assessed as cell growth inhibition incubated for 48 hrs by SRB method
Summary of the method: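 NCI-60 panel, SRB assay. Time-zero plates were TCA-fixed. Compounds came from DMSO stocks and were tested at 100 μM, 10 μM, 1 μM, 0.1 μM and 10 nM for 48 h. Cells were fixed with cold TCA and stained with 0.4% SRB, and the dye was solubilized in 10 mM Tris base with A515 read.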

[50] = tested on: DU-145; assay: Anticancer activity against human DU-145 cells assessed as cell growth inhibition incubated for 48 hrs by SRB method; summary of the method: as §1
[51] = tested on: MCF7; assay: Anticancer activity against human MCF7 cells assessed as cell growth inhibition incubated for 48 hrs by SRB method; summary of the method: as §1
[52] = tested on: MDA-MB-231; assay: Anticancer activity against human MDA-MB-231 cells assessed as cell growth inhibition incubated for 48 hrs by SRB method; summary of the method: as §1
[53] = tested on: BT-549; assay: Anticancer activity against human BT-549 cells assessed as cell growth inhibition incubated for 48 hrs by SRB method; summary of the method: as §1
[54] = tested on: T47D; assay: Anticancer activity against human T47D cells assessed as cell growth inhibition incubated for 48 hrs by SRB method; summary of the method: as §1

Structure (SMILES): C=C1C(=O)O[C@@H]2C3O[C@]3(C)CC/C=C(\C)CC[C@@H]12 (some centres undefined)
- GI50 [1]: 10 µM
- GI50 [2]: 3.48 µM
- GI50 [3]: 10 µM

Structure (SMILES): C=C1C(=O)O[C@H]2[C@H]1CC/C(COC(=O)NCCc1ccc(Br)cc1)=C\CC[C@@]1(C)O[C@@H]21
- GI50 [4]: 0.27 µM
- GI50 [5]: 0.62 µM
- GI50 [6]: 0.43 µM
- GI50 [7]: 2.59 µM
- GI50 [8]: 1.54 µM
- GI50 [9]: 1.99 µM
- GI50 [10]: 1.69 µM
- GI50 [11]: 1.28 µM
- GI50 [12]: 0.53 µM
- GI50 [13]: 1.06 µM
- GI50 [14]: 1.72 µM
- GI50 [15]: 1.72 µM
- GI50 [16]: 2.06 µM
- GI50 [17]: 1.16 µM
- GI50 [18]: 1.82 µM
- GI50 [19]: 1.71 µM
- GI50 [1]: 0.47 µM
- GI50 [20]: 1.01 µM
- GI50 [21]: 1.32 µM
- GI50 [22]: 1.95 µM
- GI50 [23]: 0.71 µM
- GI50 [24]: 1.56 µM
- GI50 [25]: 3.81 µM
- GI50 [26]: 1.46 µM
- GI50 [27]: 1.39 µM
- GI50 [28]: 1.2 µM
- GI50 [29]: 1.4 µM
- GI50 [30]: 1.18 µM
- GI50 [31]: 2.09 µM
- GI50 [32]: 1.26 µM
- GI50 [33]: 1.58 µM
- GI50 [34]: 0.98 µM
- GI50 [35]: 1.56 µM
- GI50 [36]: 1.49 µM
- GI50 [37]: 1.32 µM
- GI50 [38]: 1.73 µM
- GI50 [39]: 0.41 µM
- GI50 [40]: 0.84 µM

Structure (SMILES): C=C1C(=O)O[C@H]2[C@H]1CC/C(COC(=O)NCCc1cccc(OC)c1)=C\CC[C@@]1(C)O[C@@H]21
- GI50 [4]: 0.34 µM
- GI50 [5]: 0.91 µM
- GI50 [6]: 0.51 µM
- GI50 [7]: 7.28 µM
- GI50 [8]: 1.78 µM
- GI50 [9]: 4.39 µM
- GI50 [10]: 2.09 µM
- GI50 [11]: 1.84 µM
- GI50 [12]: 0.61 µM
- GI50 [13]: 1.36 µM
- GI50 [14]: 1.57 µM
- GI50 [15]: 1.86 µM
- GI50 [16]: 3.94 µM
- GI50 [17]: 1.02 µM
- GI50 [18]: 1.55 µM
- GI50 [19]: 1.68 µM
- GI50 [1]: 0.71 µM
- GI50 [20]: 1.02 µM
- GI50 [21]: 1.14 µM
- GI50 [22]: 4.27 µM
- GI50 [23]: 0.52 µM
- GI50 [24]: 1.78 µM
- GI50 [25]: 7.26 µM
- GI50 [26]: 1.49 µM
- GI50 [27]: 1.43 µM
- GI50 [28]: 1.47 µM
- GI50 [30]: 1.34 µM
- GI50 [31]: 1.84 µM
- GI50 [32]: 1.29 µM
- GI50 [33]: 1.58 µM
- GI50 [41]: 1.73 µM
- GI50 [42]: 1.99 µM
- GI50 [2]: 6.23 µM
- GI50 [43]: 1.53 µM
- GI50 [44]: 1.26 µM
- GI50 [34]: 0.99 µM
- GI50 [35]: 1.78 µM
- GI50 [45]: 2.25 µM
- GI50 [36]: 2.26 µM
- GI50 [46]: 2.95 µM
- GI50 [47]: 1.37 µM
- GI50 [48]: 2.35 µM
- GI50 [37]: 1.12 µM
- GI50 [3]: 1.19 µM
- GI50 [49]: 0.67 µM
- GI50 [38]: 1.61 µM
- GI50 [50]: 1.39 µM
- GI50 [51]: 2.3 µM
- GI50 [52]: 0.89 µM
- GI50 [39]: 0.49 µM
- GI50 [53]: 1.56 µM
- GI50 [54]: 3.43 µM
- GI50 [40]: 0.85 µM
